Assay outcomes deposited in PubChem BioAssay by several laboratories.
ATG4B inh: ATG4B protease inhibitors, primary screen, biochemical, fluorescence, uHTS; actives 0.51% (n = 340,000); Cysteine protease ATG4B (Homo sapiens), Q9Y4P1; ATG4B cleavage of LC3-PLA2, NBD-HPC fluorescence, 1 h; inhibition, % at 8.33 µM; in the data active = inhibition above about 40%
SENP1 FRET inh: human SENP1 catalytic domain inhibitors, primary screen, biochemical, FRET, uHTS; Sentrin-specific protease 1 (Homo sapiens), Q9P0U3; actives 0.21% (n = 360,000); recombinant SENP1 catalytic domain, CyPet-SUMO1-YPet FRET cleavage; inhibition, % at 10 µM; AID 624204, 2012;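 active = inhibition at least 30% at 10 µM, raw YFP signal under a set limit, fluorescence ratio 0.5 to 1.5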;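 also: 0% = enzyme with DMSO and 100% = no enzyme wells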
Target sequence (Q9P0U3 419-644 limits assumed): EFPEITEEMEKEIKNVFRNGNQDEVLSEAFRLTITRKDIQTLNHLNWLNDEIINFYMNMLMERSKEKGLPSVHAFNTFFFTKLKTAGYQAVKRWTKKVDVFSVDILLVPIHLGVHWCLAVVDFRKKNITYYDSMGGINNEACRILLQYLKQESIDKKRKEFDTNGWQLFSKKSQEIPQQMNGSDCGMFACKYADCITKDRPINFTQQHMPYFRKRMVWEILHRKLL
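Test system: recombinant human SENP1 catalytic domain, His6-tagged / Medium: pH 8 Tris buffer with EDTA, NaCl, BME, BSA, NP40, catalase / Also added: SUMO1 FRET substrate flanked by Cypet and Ypet, 25 nM / Times: 50 min reaction at room temperature / Signal: FRET, CFP and YFP emission / Control set: no-enzyme low control and enzyme-plus-DMSO high control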
UCH37 DUB inh: inhibitors of human UCH37 deubiquitinase, primary screen, biochemical, Ub-AMC cleavage, fluorescence; Ubiquitin carboxyl-terminal hydrolase isozyme L5 (Homo sapiens), Q9Y5K5; purified proteasome/UCH37; inhibition, % (no concentration beside the values); actives 0.33% (n = 330,000); AID 588478, 2011;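 active = mean inhibition over replicate wells above about 20%, limit read from the data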;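 also: 0% = compound-free wells with enzyme and 100% = wells lacking proteasome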
Target sequence (Q9Y5K5 whole entry, looked up): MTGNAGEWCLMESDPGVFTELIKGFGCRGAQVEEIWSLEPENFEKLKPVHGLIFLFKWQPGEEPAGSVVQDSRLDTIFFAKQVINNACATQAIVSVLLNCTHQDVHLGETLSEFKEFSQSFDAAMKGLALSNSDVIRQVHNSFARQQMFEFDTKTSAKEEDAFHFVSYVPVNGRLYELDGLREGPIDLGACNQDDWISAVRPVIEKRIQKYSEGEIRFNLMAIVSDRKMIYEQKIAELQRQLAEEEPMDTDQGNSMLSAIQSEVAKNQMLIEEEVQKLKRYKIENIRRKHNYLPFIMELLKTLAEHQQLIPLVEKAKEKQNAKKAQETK
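Test system – human UCH37 enzyme supplied as purified proteasome complex · Incubation – 30 min preincubation with enzyme, 25 min cleavage at room temperature · Detection – AMC fluorescence from Ub-AMC cleavage, excitation 355 nm, emission 460 nm · Benchmarks – no-proteasome wells (full inhibition) and compound-free wells (no inhibition)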
GRIN3A LBD mod: binders of NR3A ligand-binding domain, primary screen, biophysical, differential scanning fluorimetry, uHTS | NR3A LBD differential scanning fluorimetry, Tm shift; 0% = protein alone, 100% = glycine-bound protein | Glutamate receptor ionotropic, NMDA 3A (GRIN3A) ligand-binding domain | actives 2.5% (n = 340,000) | Tm shift relative to glycine control, % at 25 µM;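 active = melting temperature shift of at least 10% of the positive control shift, at one fixed dose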
NadD inh: inhibitors of S. aureus NadD, primary screen, biochemical, colorimetric, uHTS. actives 0.78% (n = 360,000). Nicotinate-nucleotide adenylyltransferase NadD (Staphylococcus aureus N315). inhibition, % at 20 µM. purified NadD enzyme, colorimetric absorbance read-out. AID 602399, 2012; in the data active = inhibition above about 26%
ATG4B confirm: ATG4B protease inhibitors, retest, confirmation, biochemical, fluorescence, single concentration; ATG4B protease fluorescent substrate cleavage assay; inhibition, % at 8.33 µM; actives 92% (n = 320); shares compounds with ATG4B inh; in the data active = inhibition above about 39%
PLA2 ctr: PLA2 enzyme inhibition, counter-screen for ATG4B inhibitor project, biochemical, single concentration, uHTS hits; shares compounds with ATG4B inh; purified PLA2, NBD-C6-HPC fluorescence, 45 min; inhibition, % at 8.33 µM; actives 66% (n = 1,600); AID 588402, 2011; in the data active = inhibition above about 50%
The depositor's hits bear a star; · = no result given. An excerpt weighted towards active compounds, which were near 3.6% of everything screened.

SMILES	ATG4B inh	SENP1 FRET inh	UCH37 DUB inh	GRIN3A LBD mod	NadD inh	PLA2 ctr	others
Cc1cc(NN=Cc2ccc(O)c(C)c2O)nc(-c2ccccc2O)n1	·	·	-2.4	·	·	·
Cc1ccc(O)c(N=Cc2cc(Cc3ccccc3)cc([N+](=O)[O-])c2O)c1	79.3*	10.3	10.0	-9.1	53.6*	75.6*
O=C(Nc1nc(-c2ccc(Cl)cc2)cs1)NC1CCCCC1	64.3*	-0.7	-3.0	9.3	3.9	73.5*
CN1C(=O)C(c2nnc(Nc3cccc4ccccc34)s2)C2CC1(C)Oc1ccccc12 (configuration not stated)	88.8*	3.3	3.2	-10.2	13.4	91.1*
Cc1ccc(/C=N\NC(=O)c2ccc(Cn3cc(Br)c([N+](=O)[O-])n3)o2)o1	-8.6	-0.2	·	-3.6	1.5	·
CC1CCCN(C(=O)c2ccc(COc3ccccc3Br)cc2)C1 (configuration not stated)	61.0*	-1.9	2.2	-1.7	-1.4	68.6*
Cc1ccc(CNC(=O)c2ccc3c(c2)NC(=O)C(N2CCOCC2)S3)cc1 (configuration not stated)	27.0	9.4	4.8	-2.4	-1.3	·
O=C1c2ccccc2N2C(=O)c3ccccc3[C@H]2N1c1ccccc1	55.0*	2.9	0.6	6.6	-2.4	60.7*
COc1cccc2sc(NN)nc12	1.4	-10.2	0.3	-0.6	-3.1	·
Clc1cccc(Cl)c1CNc1ccc(N2CCCC2)cc1	42.6*	·	1.3	-1.8	·	41.9	ATG4B confirm=64.0*
Cc1ccc(NC(=O)C2CC(=O)N/C(=N/N=Cc3ccco3)S2)cc1 (configuration not stated)	·	·	1.7	·	·	·
O=C(NN=C1CCc2ccccc21)c1ccncc1	·	·	-0.6	·	·	·
O=C(Nc1nc2nc(-c3ccccc3)cc(-c3ccccc3)n2n1)c1ccco1	42.4*	-2.8	-61.5	-2.7	11.8	50.5*
N#CCC(=O)NN=C1CCCCC1C1CCCCC1 (configuration not stated)	·	·	2.2	·	·	·
Nc1c(-c2ccccc2)c(CSc2nc3ccccc3[nH]2)nn1-c1cccc(Cl)c1	43.4*	6.3	2.2	1.6	26.2	57.9*
O=c1c2ccccc2nc(/C=C/c2ccc(O)cc2)n1CCc1ccccc1	47.9*	20.0	-0.3	19.5*	5.2	47.8	ATG4B confirm=72.0*
COc1ccccc1/C=C/C=NNC(=O)c1cc(-c2ccco2)[nH]n1	·	·	-1.3	·	·	·
CCOC(=O)C1=C(C)N=c2sc(=Cc3cccc([N+](=O)[O-])c3O)c(=O)n2C1c1ccc(OC)cc1OC (configuration not stated)	·	·	9.6	·	·	·
O=C1NC(c2cccc3ccccc23)Nc2ccc(Cl)cc21 (configuration not stated)	43.4*	-8.9	·	-25.1	1.3	58.7*
O=C(O)c1ccc(-c2ccc(/C=c3/sc4nc5ccccc5n4c3=O)o2)cc1Cl	49.7*	-24.7	·	7.7	18.5	19.2	ATG4B confirm=81.6*
CCCCCCCCCCC[N+](C)(C)CC/C=C1/c2ccccc2Sc2ccc(Cl)cc21	46.8*	-6.1	·	-410.9	15.9	52.5*
COc1ccc(C2C(C(C)=O)=C(C)N=c3s/c(=C\c4cc(C)n(C)c4C)c(=O)n32)c(OC)c1 (configuration not stated)	55.9*	-19.5	·	1.9	14.6	73.1*
CC(=NNc1ccccc1)c1cc2ccccc2oc1=O	·	·	3.3	·	·	·
Cc1cc(NC(=O)c2ccc(Br)o2)ccc1NC(=O)c1ccco1	-18.8	-0.4	3.2	-13.9	-2.3	·
Cc1cccc(C(=O)c2cnc3ccccc3c2-c2ccccc2)c1	56.6*	-0.3	2.4	-0.8	-1.5	58.8*
SMILES	ATG4B inh	SENP1 FRET inh	UCH37 DUB inh	GRIN3A LBD mod	NadD inh	PLA2 ctr	others
Cc1ccc(-c2csc(N3CCN(c4ccc5nc(-c6ccncc6)n(CCN6CCCCC6)c5c4)CC3)n2)cc1	-9.0	-10.3	-3.1	0.6	20.0	·
COc1ccc(C(=O)Nn2c(SCC(=O)c3ccccc3)nc3ccccc3c2=O)cc1	-0.1	0.9	1.8	-6.7	16.1	·
COc1ccc(S(=O)(=O)N2CCCC2CNC(=O)C(=O)NC2CCCC2)cc1 (configuration not stated)	·	1.1	·	·	5.0	·
COC(=O)c1ccccc1Sc1c(C=NOCc2ccc(Cl)cc2)c(C(F)(F)F)nn1C	·	·	4.0	·	·	·
O=c1c2ccccc2nc(/C=C/c2ccccc2)n1CCCO	0.9	0.6	2.6	0.3	-3.8	·
COc1ccc2c(c1)[nH]c1c(N3CCN(Cc4ccc5c(c4)OCO5)CC3)ncnc12	44.6*	-3.0	-7.9	-10.0	17.3	58.1*
CCC(=O)Nc1nn(C)c2nc3c(C)cccc3cc12	9.8	-24.8	-9.6	-1.0	-1.2	·
O=C(CCC(=O)Nc1ccc(F)cc1)NN=Cc1ccncc1	·	·	-0.9	·	·	·
CCN(CCCn1c(SCC#N)nc2ccccc2c1=O)c1ccccc1	43.5*	-2.4	2.8	1.2	1.8	44.9
COc1ccc(C=c2sc3n(c2=O)C(c2ccccc2OC)C2=C(N=3)c3ccccc3CC2)cc1O (configuration not stated)	·	·	4.5	·	·	·
CCOc1ccc2nc3cc(N=Nc4ccc(N)nc4N)ccc3c(N)c2c1	54.2*	-25.8	·	2.7	32.1*	68.8*
Cc1c(Cl)cccc1NC(=S)NCc1cccn1C	46.7*	-1.9	0.8	0.3	-1.0	66.0*
O=C(CSCc1c(F)cccc1Cl)NNC(=S)NC1CCCCC1	65.6*	-0.4	6.5	-7.0	5.1	62.9*
Brc1ccccc1C=NNc1ccccn1	·	·	0.2	·	·	·
Cc1cccc2nc(-c3cccnc3)c(NCCC(C)C)n12	40.5*	-7.6	-148.3	3.4	-16.8	51.5*
CCOc1ccc(N2CC(O)=C(c3nc4ccccc4c(=O)[nH]3)C2=N)cc1	-13.9	1.3	-17.3	2.2	-0.7	·
CCC(=NO)c1cnnc(SC)n1	·	·	1.8	·	·	·
O=C(O)COc1ccccc1C=NNC(=O)c1ccc(F)cc1	·	·	2.5	·	·	·
Cc1cc(C(=O)NN=Cc2cccc([N+](=O)[O-])c2)c2ccccc2n1	·	·	2.1	·	·	·
CC1(C)SC(=S)N(N=Cc2ccccc2O)C1N(O)C(=O)Nc1ccccc1 (configuration not stated)	·	·	1.6	·	·	·
